Experimental data reported in ChEMBL document CHEMBL1124568, “2,4-Diamino-5-benzylpyrimidines as antibacterial agents. 13. Some alkenyl derivatives with high in vitro activity against anaerobic organisms” (J Med Chem, 1989).
In brackets after ≈: the same amount, converted by molar mass.

What was measured:
Dihydrofolate reductase [1] = biological target: T1, Dihydrofolate reductase (Rattus norvegicus, UniProt Q920D2); test: In vitro inhibition of rat liver dihydrofolate reductase.; settings: read-out: I50
T1 sequence (Q920D2 whole entry): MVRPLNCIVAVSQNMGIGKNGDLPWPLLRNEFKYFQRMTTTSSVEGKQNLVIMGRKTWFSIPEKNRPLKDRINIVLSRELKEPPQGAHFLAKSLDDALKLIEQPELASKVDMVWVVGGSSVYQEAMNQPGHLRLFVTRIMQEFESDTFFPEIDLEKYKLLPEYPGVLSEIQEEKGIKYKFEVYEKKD

Escherichia coli [2] = test: Antibacterial (Escherichia coli) activity compared to trimethoprim.; type: functional
Method in brief: (§1)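 Each MIC is divided by the MIC of trimethoprim run alongside. Serial dilutions were normally 0.1, 0.3, 1, 3, 10, etc., and occasionally 1, 5 and 10. For E. coli the value is the average over six strains.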

Klebsiella pneumoniae [3] = test: Antibacterial (Klebsiella pneumoniae CN3632) activity compared to trimethoprim.; type: functional; method in brief: as §1
[4] = system: Mycolicibacterium smegmatis; test: Antibacterial (Mycobacterium smegmatis S3254) activity compared to trimethoprim.; type: functional; method in brief: as §1
Pasteurella multocida = test: Antibacterial (Pasteurella multocides ATCC 6587) activity compared to trimethoprim.; type: functional; method in brief: as §1
Proteus vulgaris [5] = test: Antibacterial (Proteus vulgaris CN329) activity compared to trimethoprim.; type: functional; method in brief: as §1
[6] = Antibacterial (Salmonella typhi CN512) activity compared to trimethoprim.; type: functional, salmonella typhosa
Shigella flexneri = test: Antibacterial (Shigella flexneri CN6007) activity compared to trimethoprim.; type: functional; method in brief: as §1
Serratia marcescens = test: Antibacterial (Serratia marcescens CN2398) activity compared to trimethoprim.; type: functional; method in brief: as §1
Streptococcus pyogenes [7] = test: Antibacterial ([…] CN10) activity compared to trimethoprim.; type: functional; method in brief: as §1
Staphylococcus aureus [8] = test: Antibacterial (Staphylococcus aureus CN491) activity compared to trimethoprim.; type: functional; method in brief: as §1
Klebsiella aerogenes [9] = test: Antibacterial (Enterobacter aerogenes 2201/86) activity compared to trimethoprim.; type: functional; method in brief: as §1
Klebsiella aerogenes [10] = test: Ratio of antibacterial (Enterobacter aerogenes, 2201/86) activities of compound and trimethoprim; type: functional; method in brief: as §1
Klebsiella pneumoniae [11] = test: Ratio of antibacterial (Klebsiella pneumoniae CN3632) activities of compound and trimethoprim; type: functional; method in brief: as §1
Proteus vulgaris [12] = test: Ratio of antibacterial (Proteus vulgaris CN329) activities of compound and trimethoprim; type: functional; method in brief: as §1
Shigella dysenteriae = test: Ratio of antibacterial (Shigella dysentariae CN513) activities of compound and trimethoprim; type: functional
Staphylococcus aureus [13] = test: Ratio of antibacterial (Staphylococcus aureus CN491) activities of compound and trimethoprim; type: functional; method in brief: as §1
Salmonella = test: Ratio of antibacterial (Salmonella typhi CN512) activities of compound and trimethoprim; type: functional, salmonella typhosa
Escherichia coli [14] = test: Ratio of antibacterial (Escherichia coli CN314) activities of compound and trimethoprim; type: functional
Dihydrofolate reductase [15] = biological target: T2, Dihydrofolate reductase (Escherichia coli, UniProt P0ABQ4); test: In vitro inhibition of dihydrofolate reductase of Escherichia coli; settings: read-out: I50
T2 sequence (P0ABQ4 whole entry): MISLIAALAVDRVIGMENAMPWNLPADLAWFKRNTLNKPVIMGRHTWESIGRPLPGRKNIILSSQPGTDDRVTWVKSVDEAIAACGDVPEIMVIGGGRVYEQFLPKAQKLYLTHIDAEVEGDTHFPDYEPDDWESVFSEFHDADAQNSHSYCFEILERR
Method in brief: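 The E. coli DHFR assay contained 1 nM enzyme, with the lower limit for I50 arbitrarily set at 2 nM. I50 was estimated from plots of % inhibition of steady-state velocity vs log inhibitor concentration.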

Streptococcus pyogenes [16] = test: Ratio of antibacterial (Streptococcus pyogenes CN10) activities of compound and trimethoprim
[17] = Half-life in dogs Plasma; type: ADME, organism-based, Canis lupus familiaris; settings: dog
Method in brief: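 Two fasted (18 h) male beagles received 5 mg/kg […] (free base), co-dosed with 5 mg/kg trimethoprim in propylene glycol. Jugular plasma was sampled from 0.17 to 24 h. Drug was extracted, separated by TLC and read by fluorescence densitometry. t1/2 came from least-squares linear regression of the postabsorption segment of the plasma curve.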

Phocaeicola vulgatus = test: Ratio of antibacterial (Bacteroides vulgatus) activities compared to that of trimethoprim and metronidazole; type: functional
[18] = system: Bacteroides thetaiotaomicron; test: Ratio of antibacterial (Bacteroides thetaiotaomicron) activities compared to that of trimethoprim and metronidazole; type: functional
Clostridioides difficile = test: Ratio of antibacterial (Clostridium difficile) activities compared to that of trimethoprim and metronidazole; type: functional
Clostridium perfringens = test: Ratio of antibacterial (Clostridium perfringens) activities compared to that of trimethoprim and metronidazole; type: functional
Fusobacterium nucleatum = test: Ratio of antibacterial (Fusobacterium nucleatum) activities compared to that of trimethoprim and metronidazole; type: functional

Compound	IC50 (Dihydrofolate reductase [1])	MIC (Escherichia coli [2])	MIC (Klebsiella pneumoniae [3])	MIC [4]	MIC (Pasteurella multocida)	MIC (Proteus vulgaris [5])	MIC [6]	MIC (Shigella flexneri)	MIC (Serratia marcescens)	MIC (Streptococcus pyogenes [7])	MIC (Staphylococcus aureus [8])	MIC (Klebsiella aerogenes [9])	MIC (Phocaeicola vulgatus)	MIC [18]	MIC (Clostridioides difficile)	MIC (Clostridium perfringens)	MIC (Fusobacterium nucleatum)	further results
C=CCOc1ccc(Cc2cnc(N)nc2N)cc1	320 µM	72 µg/mL (≈ 281 µM)	100 µg/mL (≈ 390 µM)	50 µg/mL (≈ 195 µM)	100 µg/mL (≈ 390 µM)	> 100 µg/mL	100 µg/mL (≈ 390 µM)	100 µg/mL (≈ 390 µM)	> 20 µg/mL	10 µg/mL (≈ 39 µM)	100 µg/mL (≈ 390 µM)	10 µg/mL (≈ 39 µM)						
CCOc1cc(Cc2cnc(N)nc2N)cc2c1OCO2	37 µM																	MIC (Klebsiella aerogenes [10]): 10 µg/mL; MIC (Klebsiella pneumoniae [11]): 30 µg/mL; MIC (Proteus vulgaris [12]): 10 µg/mL; MIC (Shigella dysenteriae): 10 µg/mL; MIC (Staphylococcus aureus [13]): 10 µg/mL; MIC (Salmonella): 30 µg/mL; MIC (Escherichia coli [14]): 30 µg/mL; IC50 (Dihydrofolate reductase [15]): 0.041 µM; MIC (Streptococcus pyogenes [16]): 1 µg/mL
C=CCc1cc(Cc2cnc(N)nc2N)cc(OC)c1O	14.7 µM	1 µg/mL (≈ 3.49 µM)	0.3 µg/mL (≈ 1.05 µM)	3 µg/mL (≈ 10.5 µM)	1 µg/mL (≈ 3.49 µM)	3 µg/mL (≈ 10.5 µM)	3 µg/mL (≈ 10.5 µM)	1 µg/mL (≈ 3.49 µM)	3 µg/mL (≈ 10.5 µM)	1 µg/mL (≈ 3.49 µM)	0.3 µg/mL (≈ 1.05 µM)	1 µg/mL (≈ 3.49 µM)	1.6 µg/mL	1.6 µg/mL	> 25 µg/mL	> 25 µg/mL	0.2 µg/mL	half-life [17]: 42 min
C=CCc1cc(Cc2cnc(N)nc2N)cc(CC=C)c1O	9.6 µM	21 µg/mL (≈ 70.9 µM)	20 µg/mL (≈ 67.5 µM)	5 µg/mL (≈ 16.9 µM)	100 µg/mL (≈ 337 µM)	50 µg/mL (≈ 169 µM)	10 µg/mL (≈ 33.7 µM)	50 µg/mL (≈ 169 µM)	> 10 µg/mL	1 µg/mL (≈ 3.37 µM)	1 µg/mL (≈ 3.37 µM)	20 µg/mL (≈ 67.5 µM)	0.8 µg/mL	0.4 µg/mL	> 25 µg/mL	> 25 µg/mL	0.8 µg/mL	
C=CCOc1cc(Cc2cnc(N)nc2N)cc(OC)c1OC	150 µM		10 µg/mL (≈ 31.6 µM)	3 µg/mL (≈ 9.48 µM)	10 µg/mL (≈ 31.6 µM)	10 µg/mL (≈ 31.6 µM)	10 µg/mL (≈ 31.6 µM)	10 µg/mL (≈ 31.6 µM)	3 µg/mL (≈ 9.48 µM)	0.3 µg/mL (≈ 0.948 µM)	0.3 µg/mL (≈ 0.948 µM)	10 µg/mL (≈ 31.6 µM)	6.2 µg/mL	12.5 µg/mL	> 25 µg/mL	> 25 µg/mL	0.8 µg/mL	
C=CCc1cc(Cc2cnc(N)nc2N)ccc1O	94.5 µM	16 µg/mL (≈ 62.4 µM)	20 µg/mL (≈ 78 µM)	5 µg/mL (≈ 19.5 µM)	10 µg/mL (≈ 39 µM)	50 µg/mL (≈ 195 µM)	100 µg/mL (≈ 390 µM)	10 µg/mL (≈ 39 µM)	20 µg/mL (≈ 78 µM)	2 µg/mL (≈ 7.8 µM)	10 µg/mL (≈ 39 µM)	10 µg/mL (≈ 39 µM)			25 µg/mL	> 25 µg/mL	0.8 µg/mL	
CCCOc1cc(Cc2cnc(N)nc2N)cc(OC)c1OC	94.5 µM	6 µg/mL (≈ 18.8 µM)	10 µg/mL (≈ 31.4 µM)	3 µg/mL (≈ 9.42 µM)	3 µg/mL (≈ 9.42 µM)	3 µg/mL (≈ 9.42 µM)	10 µg/mL (≈ 31.4 µM)	10 µg/mL (≈ 31.4 µM)	3 µg/mL (≈ 9.42 µM)	0.3 µg/mL (≈ 0.942 µM)	0.3 µg/mL (≈ 0.942 µM)	3 µg/mL (≈ 9.42 µM)						
C/C=C/c1cc(Cc2cnc(N)nc2N)cc(CCC)c1OC	24 µM	26 µg/mL (≈ 83.2 µM)	100 µg/mL (≈ 320 µM)	2 µg/mL (≈ 6.4 µM)	20 µg/mL (≈ 64 µM)	> 100 µg/mL	20 µg/mL (≈ 64 µM)	100 µg/mL (≈ 320 µM)	> 5 µg/mL	0.1 µg/mL (≈ 0.32 µM)	1 µg/mL (≈ 3.2 µM)	100 µg/mL (≈ 320 µM)	0.4 µg/mL	0.4 µg/mL	12.5 µg/mL	12.5 µg/mL	0.8 µg/mL	
C=CCOc1ccc(Cc2cnc(N)nc2N)cc1CC=C	11 µM	72 µg/mL (≈ 243 µM)	> 100 µg/mL	> 100 µg/mL	500 µg/mL (≈ 1690 µM)	> 50 µg/mL	1000 µg/mL (≈ 3370 µM)	500 µg/mL (≈ 1690 µM)	> 10 µg/mL	2 µg/mL (≈ 6.75 µM)	10 µg/mL (≈ 33.7 µM)	> 100 µg/mL			> 25 µg/mL	> 25 µg/mL	0.8 µg/mL	
